PubChem BioAssay AID588678 (Southern Research Specialized Biocontainment Screening …, 2011)
pIC50: −log10 of the molar value. Active and inactive are the calls of the source.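 Rule for the calls: active = inhibition of 30% or more at any tested concentration; inactive = the rest.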

The molecules below were run against M18 aspartyl aminopeptidase (Plasmodium falciparum 3D7) (assay: PfM18AAP inhibitors, dose response, biochemical, QFRET fluorogenic substrate (AID 588678)). Conditions: recombinant PFM18AAP, H-Glu-NHMec fluorogenic substrate cleavage.
Procedure, shortened: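 Assay system: purified recombinant Plasmodium falciparum M18 aspartyl aminopeptidase (rPFM18AAP); reagent: H-Glu-NHMec peptide substrate (fluorogenic), 0.1 mM final; compound dosing: 10-point twofold compound dilution series; schedule: enzyme reaction with compounds, 90 min at room temperature; measured by: NHMec fluorescence at 370 nm excitation, 460 nm emission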

SMILES	pIC50
O=c1ccc2cc(O)c(O)cc2o1	4.35
Oc1ccc(CCNc2ccc3ccccc3c2)cc1O	4.94
COc1ccc2c(c1)C(=O)C(N)CC2 (stereo not drawn)	4.13
Oc1ccc(-c2csc(Cc3cc4ccccc4[nH]3)n2)cc1O	4.90
CN(CCc1ccc(O)c(O)c1)c1ccncc1	5.08
Nc1cc(C(=O)c2ccccc2)ccc1O	4.29
Cc1nc(NCCc2ccc(O)c(O)c2)c2c3c(sc2n1)CCC3	4.86
CC(C)(C)C(=O)OCc1nc(-c2ccc(O)c(O)c2)cs1	4.88
CN(CCc1ccc(O)c(O)c1)c1ccnc2ccccc12	5.31
O=S1(=O)c2ccccc2-c2cc(-c3nc(-c4ccc(O)c(O)c4)[nH]c3-c3ccccc3)ccc21	4.77
Cc1ccc(-c2nc(-c3ccc(O)c(O)c3)cs2)cc1	5.02
CCC(C)c1ccc(N)c(O)c1 (stereo not drawn)	4.71
CCOc1cccc(-c2nc(-c3ccc(O)c(O)c3)cs2)c1	5.02
Oc1ccc(CCNc2cncc3ccccc23)cc1O	4.94
Cc1c(-c2ccccc2)[nH]c(-c2ccc(O)c(O)c2)[n+]1O	4.77
O=C1OCCN1CCc1nc(-c2ccc(O)c(O)c2)cs1	5.09
Oc1ccc(CCNC(c2ccccc2)c2ccccc2)cc1O	4.98
Oc1ccc(CCCNc2c3ccccc3nc3ccccc23)cc1O	4.56

The next lines start with the values.

pIC50	SMILES
4.58	Oc1ccc(CCNC2CCN(Cc3ccccc3)CC2)cc1O
4.99	Oc1ccc(CCNc2c3c(nc4ccccc24)CCCC3)cc1O
5.27	Oc1ccc(CCNc2cccc3ccccc23)cc1O
4.65	Oc1ccc(CCN2CCc3ccccc3C2)cc1O
4.31	O=c1cc(CN2CCN(Cc3ccccc3)CC2)c2ccc(O)c(O)c2o1

Same assay, conditions: recombinant PFM18AAP, H-Glu-NHMec fluorogenic substrate cleavage; at 50 µM (top of the series)

inhibition	SMILES
inactive	O=C(O)CCCCNc1c2ccccc2nc2ccccc12
inactive	O=C(O)CCCNc1c2ccccc2nc2ccccc12
inactive	O=C1c2ccc3c4c(ccc(c24)C(=O)N1O)CC3

Same assay, conditions: recombinant PFM18AAP, H-Glu-NHMec fluorogenic substrate cleavage; at 100 µM (top of the series)

SMILES	inhibition
NCCNc1c2ccccc2nc2ccccc12	inactive
O=C(c1ccco1)N1CCN(Cc2cc(=O)c(O)c[nH]2)CC1	inactive
Oc1ccc(CCNc2c3ccccc3nc3ccccc23)cc1	inactive
Cc1c(OCc2ccccc2)c(=O)ccn1CCNc1c2ccccc2nc2ccccc12	inactive
Oc1ccc(CNc2c3ccccc3nc3ccccc23)cc1O	inactive
CCC(C)C(=O)Nc1ccccc1O (stereo not drawn)	inactive
Cc1c(O)c(=O)ccn1CCNc1c2ccccc2nc2ccccc12	inactive
O=c1ccn(CCNc2c3ccccc3nc3ccccc23)cc1OCc1ccccc1	inactive
NCc1cc2c3c(c(=O)oc2c(O)c1O)CCC3	inactive
O=C(c1ccco1)N1CCN(Cc2cc(=O)c(O)co2)CC1	inactive
CCC(C)C(=O)Nc1ccccc1N (stereo not drawn)	inactive
O=c1cc(CO)oc(CN2CCCCC2)c1O	inactive

Next, values leading:

inhibition	SMILES
inactive	COc1cccc(CCNc2c3ccccc3nc3ccccc23)c1
inactive	COc1ccc(CCNC2CCN(C)CC2)cc1OC
inactive	COc1ccc(CCNc2ccncc2)cc1OC
inactive	COc1ccc(-c2csc(-c3ccccc3)n2)cc1OC
inactive	COc1ccc(CCN2CCN(C)CC2)cc1OC
inactive	COc1ccc(CCCNc2c3ccccc3nc3ccccc23)cc1OC
inactive	COc1ccc(CCNc2cccc3ccccc23)cc1OC
inactive	COc1ccc(CCNc2cncc3ccccc23)cc1OC
inactive	COc1ccc(-c2csc(-c3ccccc3OC)n2)cc1OC
inactive	COc1ccc(CCN(C)c2ccnc3ccccc23)cc1OC
inactive	COc1ccc(CCN(C)c2ccncc2)cc1OC
inactive	COc1ccc(CCN(C)CCc2ccccc2)cc1OC
inactive	COc1ccc(CNc2c3ccccc3nc3ccccc23)cc1OC
inactive	COc1ccc(CCNC2CCN(Cc3ccccc3)CC2)cc1OC
inactive	COc1ccc(CCNc2c3ccccc3nc3ccccc23)cc1OC
inactive	COc1ccc(CCN2CCc3ccccc3C2)cc1OC
inactive	COc1ccc(CCNc2ccc3ccccc3c2)cc1OC
inactive	COc1ccc(CCC(=O)O)cc1OC
inactive	COc1ccc(CC(=O)O)cc1OC
inactive	COc1cccc(-c2nc(-c3ccc(OC)c(OC)c3)cs2)c1
inactive	COc1ccc(CCNc2c3c(nc4ccccc24)CCCC3)cc1OC
inactive	COc1ccc(CCNc2ccnc3ccccc23)cc1OC
inactive	COc1ccc(CCN(C)c2c3ccccc3nc3ccccc23)cc1OC
inactive	COc1ccc(CCNc2c3ccccc3nc3ccccc23)cc1
inactive	COc1ccc(-c2nc(-c3ccccc3)c(-c3ccccc3)[nH]2)cc1OC
